# Assays:
# [1] = target: T1, Free fatty acid receptor 1 (Homo sapiens, UniProt O14842); test: Agonist activity at human GPR40 expressed in CHO cells assessed as increase in intracellular calcium flux at 5 uM by Fluo-8 dye based FLIPR assay relative to GW9508; type: functional, cell-based
# [2] = target: T1, Free fatty acid receptor 1; test: Agonist activity at human GPR40 expressed in CHO cells assessed as increase in intracellular calcium flux by Fluo-8 dye based FLIPR assay; type: functional, cell-based
# Procedure, shortened: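 Stable CHO-GPR40 line (human receptor), seeded at 12,500 cells/well 24 h before assay. Cells were loaded 1 h with Fluo-8 calcium dye and read on FLIPR Tetra. Agonist response was taken as the maximum fluorescence change over baseline. Dose-response testing gave EC50 from fitted concentration-response curves, with GW9508 run alongside as positive control.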
# [3] = target: T2, Free fatty acid receptor 4 (Homo sapiens, UniProt Q5NUL3); test: Agonist activity at human GPR120 expressed in CHO cells assessed as increase in intracellular calcium flux by Fluo-8 dye based FLIPR assay; type: functional, cell-based
# T2 sequence (Q5NUL3 whole entry): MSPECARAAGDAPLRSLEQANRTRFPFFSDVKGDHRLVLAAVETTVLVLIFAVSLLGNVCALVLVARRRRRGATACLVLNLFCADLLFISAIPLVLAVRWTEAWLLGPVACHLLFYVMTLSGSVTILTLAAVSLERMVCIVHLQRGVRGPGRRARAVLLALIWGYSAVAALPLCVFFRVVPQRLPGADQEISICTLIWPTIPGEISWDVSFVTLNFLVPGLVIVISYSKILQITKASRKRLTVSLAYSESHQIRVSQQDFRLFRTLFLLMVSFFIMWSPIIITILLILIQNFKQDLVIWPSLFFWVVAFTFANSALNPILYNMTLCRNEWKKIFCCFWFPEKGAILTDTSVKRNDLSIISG
# Procedure, shortened: (§1)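 Separate CHO lines stably expressing GPR41, GPR43 or GPR120 (from ECACC) were used for specificity screening in the same format as the FFA1 assay. Cells were plated at 12,500/well 24 h ahead, loaded 1 h with Fluo-8 calcium dye, and read on a FLIPR Tetra. Response was taken as the maximum fluorescence change over baseline.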
# [4] = Half life in Balb/c mouse liver microsomes at 2 uM in presence of NADPH by HPLC-MS analysis; type: ADME, microsome
# Procedure, shortened: (§2)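 Microsomes from pooled (50) perfused livers of male BALB/c mice, 0.42 mg protein/mL, in 100 mM K-phosphate pH 7.4 with MgCl2 3.3 mM, NADPH 3 mM, G6P 5.3 mM and G6PDH 0.67 U/ml. Compound was 2 μM (1.6% solvent) at 37°C, sampled at five points over 40 min in duplicate. Reactions were quenched with acetonitrile and analysed by HPLC-MS/MS. kel came from ln(AUC) vs time, T1/2 = 0.693/kel, and CLint was scaled per mg microsomes.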
# [5] = target: T3, Free fatty acid receptor 3 (Homo sapiens, UniProt O14843); test: Agonist activity at human FFA3 receptor expressed in CHO cells assessed as increase in intracellular calcium flux by Fluo-8 dye based FLIPR assay; type: functional, cell-based; procedure, shortened: as §1
# T3 sequence (O14843 whole entry): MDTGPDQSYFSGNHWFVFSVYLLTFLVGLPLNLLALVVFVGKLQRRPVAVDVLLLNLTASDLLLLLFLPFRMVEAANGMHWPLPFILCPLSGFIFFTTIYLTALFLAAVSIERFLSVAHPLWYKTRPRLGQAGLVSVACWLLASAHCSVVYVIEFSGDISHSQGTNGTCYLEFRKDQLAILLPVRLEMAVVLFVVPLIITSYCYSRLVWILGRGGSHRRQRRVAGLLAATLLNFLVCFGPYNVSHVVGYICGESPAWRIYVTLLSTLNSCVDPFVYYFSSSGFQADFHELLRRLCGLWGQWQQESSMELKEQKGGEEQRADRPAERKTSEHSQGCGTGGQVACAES
# [6] = Kinetic aqueous solubility of the compound in PBS buffer […] at pH 7.4 by UV-Visible spectrophotometric analysis; type: physicochemical; settings: read-out: Kinetic_solubility
# Procedure, shortened: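 Kinetic solubility: a 40 mM DMSO stock was diluted to a nominal 800 μM in duplicate in PBS (138 mM NaCl, 2.7 mM KCl, 10 mM K-phosphate, pH 7.4, 2% final DMSO). Samples were shaken 2 h at 25°C and then filtered. Filtrates were diluted 2-fold in methanol and quantified by UV scan (200-550 nm) against 0, 200 and 400 μM calibrants in 50% methanol/PBS. Values average n = 4.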
# [7] = Apparent permeability from apical to basolateral direction in human Caco2 cells at 10 uM after 2 hrs by HPLC-MS analysis; type: ADME, cell-based; settings: Caco-2
# Procedure, shortened: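 Caco-2 cells were grown to 70–80% confluence, then seeded at 1x10⁵ cells/well on 24-well semipermeable inserts and washed twice with PBS. Compound was 10 μM in HBSS with 5,6 mM glucose and 10 mM HEPES, pH 7.4, applied apically in duplicate for 2 h at 37 °C. Receiver concentrations were measured by HPLC-MS, and Papp was computed from acceptor volume, insert area, time and acceptor/initial donor concentration.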
# [8] = Intrinsic clearance in Balb/c mouse liver microsomes at 2 uM in presence of NADPH by HPLC-MS analysis; type: ADME, microsome; procedure, shortened: as §2
# [9] = target: T4, Free fatty acid receptor 2 (Homo sapiens, UniProt O15552); test: Agonist activity at human FFA2 receptor expressed in CHO cells assessed as increase in intracellular calcium flux by Fluo-8 dye based FLIPR assay; type: functional, cell-based; procedure, shortened: as §1
# T4 sequence (O15552 whole entry): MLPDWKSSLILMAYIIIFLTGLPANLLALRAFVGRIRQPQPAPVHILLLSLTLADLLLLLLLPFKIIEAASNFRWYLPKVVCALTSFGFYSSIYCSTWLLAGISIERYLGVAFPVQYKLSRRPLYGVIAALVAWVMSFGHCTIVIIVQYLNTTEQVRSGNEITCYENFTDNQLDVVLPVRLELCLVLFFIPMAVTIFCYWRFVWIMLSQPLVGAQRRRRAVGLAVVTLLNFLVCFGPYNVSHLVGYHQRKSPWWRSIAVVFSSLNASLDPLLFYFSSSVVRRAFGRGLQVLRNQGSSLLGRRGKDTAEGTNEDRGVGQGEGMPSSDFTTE
# T1 sequence (O14842 whole entry): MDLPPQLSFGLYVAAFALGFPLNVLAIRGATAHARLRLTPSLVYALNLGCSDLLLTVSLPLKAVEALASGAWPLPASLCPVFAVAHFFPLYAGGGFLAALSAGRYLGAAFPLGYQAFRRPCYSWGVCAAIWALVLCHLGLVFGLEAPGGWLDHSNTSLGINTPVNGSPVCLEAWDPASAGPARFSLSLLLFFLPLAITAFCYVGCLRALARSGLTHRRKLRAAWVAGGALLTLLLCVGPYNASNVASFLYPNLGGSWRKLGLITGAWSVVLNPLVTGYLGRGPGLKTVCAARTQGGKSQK
%max [1],EC50 [2],Structure (SMILES),also measured
48.5%,6100 nM,O=C(O)CCc1ccc(OCc2ccc(CN3CCC4(CC3)CC(CCOc3ccncc3)CCO4)cc2)cc1 (stereo not given),–
61.7%,2560 nM,O=C(O)CCc1ccc(OCc2ccc(CN3CCC4(CC3)CC(CCOc3cccnc3)CCO4)cc2)cc1 (stereo not given),–
110%,1110 nM,Cc1ccnc(OCCC2CCOC3(CCN(Cc4ccc(COc5ccc(CCC(=O)O)cc5)cc4)CC3)C2)c1 (stereo not given),–
83.5%,1480 nM,O=C(O)CCc1ccc(OCc2ccc(CN3CCC4(CC3)CC(CCOc3cnccn3)CCO4)cc2)cc1 (stereo not given),–
54.5%,3870 nM,O=C(O)CCc1ccc(OCc2ccc(CN3CCC4(CC3)CC(CCOc3ncccn3)CCO4)cc2)cc1 (stereo not given),–
55%,2060 nM,O=C(O)CCc1ccc(OCc2ccc(CN3CCC4(CC3)CC(CCOc3ccc(F)cc3)CCO4)cc2)cc1 (stereo not given),–

# Second part, the compound before the results:
Structure (SMILES),%max [1],EC50 [2],also measured
O=C(O)CCc1ccc(OCc2ccc(CN3CCC4(CCCCO4)CC3)cc2)cc1,–,> 20000 nM,–
O=C(O)CCc1ccc(OCc2ccc(CN3CCC4(CC3)CC(Oc3ccccn3)CCO4)cc2)cc1 (stereo not given),–,900 nM,–
Cc1cccc(OCCC2CCOC3(CCN(Cc4ccc(COc5ccc(CCC(=O)O)cc5)cc4)CC3)C2)n1.Cl.Cl (stereo not given),100%,260 nM,"EC50 [3]: > 10000 nM; half-life at 2 µM [4]: 22.9 min; EC50 [5]: > 10000 nM; solubility kinetic [6]: 228 µM; Papp A→B at 2 h, 10 µM [7]: 7.3 ×10⁻⁶ cm/s; CL int at 2 µM [8]: 72.8 µL/min/mg; EC50 [9]: > 10000 nM"
O=C(O)CCc1ccc(OCc2ccc(CN3CCC4(CC3)CC(CCOc3ccc(C(F)(F)F)cn3)CCO4)cc2)cc1 (stereo not given),79.2%,33500 nM,–
Cc1nccnc1OCCC1CCOC2(CCN(Cc3ccc(COc4ccc(CCC(=O)O)cc4)cc3)CC2)C1 (stereo not given),105%,1270 nM,–
Cc1cnc(C)c(OCCC2CCOC3(CCN(Cc4ccc(COc5ccc(CCC(=O)O)cc5)cc4)CC3)C2)n1 (stereo not given),80.2%,1140 nM,–
O=C(O)CCc1ccc(OCc2ccc(CN3CCC4(CC3)CC(CCOc3ccc5ccccc5n3)CCO4)cc2)cc1 (stereo not given),83.4%,2360 nM,–
O=C(O)CCc1ccc(OCc2ccc(CN3CCC4(CC3)CC(CCOc3ncnc5c3CCC5)CCO4)cc2)cc1 (stereo not given),78.4%,1260 nM,–
O=C(O)CCc1ccc(OCc2ccc(CN3CCC4(CC3)CC(CCOc3nc(C5CC5)nc5c3CCC5)CCO4)cc2)cc1 (stereo not given),60.5%,1210 nM,–

# Source: ChEMBL document CHEMBL3992530, “Polar aromatic periphery increases agonist potency of spirocyclic free fatty acid receptor (GPR40) agonists inspired by LY2881835” (Eur J Med Chem, 2017)
